Data set [1] has as its system Rattus norvegicus. Put plainly: Hypotensive activity in anaesthetized albino rat assessed as change in systolic arterial blood pressure at 15 mg/kg, ip. Type of data set: functional, organism-based. Details: dose 15 mg/kg. To be noted: TDE = time-dependent effect.
Data set [2] deals with Rattus norvegicus. Put plainly: Hypotensive activity in anaesthetized albino rat assessed as reduction of adrenaline-induced increase in systolic arterial blood pressure at […], iv administered 30 mins before adrenaline challenge measured after 30 mins relative to control. Details: scale not given: the % may be the effect or the level left. Type of data set: functional. The procedure, abridged: (§1)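 Anaesthetised male albino rats (urethane 1.75–2.0 g/Kg i.p.; n=6 per group). Adrenaline (3/Kg i.v.) pressor response was recorded alone, 30 min before i.p. injection of the test agent (5 mg/Kg in tween 80/water). The adrenaline challenge was repeated 30 min and 1 h after dosing. Systolic and diastolic pressure were recorded via a cannulated artery and transducer.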

Data set [3] relates to Rattus norvegicus. Put plainly: Hypotensive activity in anaesthetized albino rat assessed as change in systolic arterial blood pressure at 5 mg/kg, ip after 60 mins relative to control. The conditions noted are these: route intraperitoneal.
For data set [4], the system named is Rattus norvegicus. Put plainly: Hypotensive activity in anaesthetized albino rat assessed as reduction of adrenaline-induced increase in diastolic arterial blood pressure at 3 ug/kg, iv administered 30 mins before adrenaline challenge measured after 1 hr relative to control. Type of data set: functional. Details: scale not given: the % may be the effect or the level left. The procedure, abridged:
as §1

Data set [5] has as its system Rattus norvegicus. Put plainly: Hypotensive activity in anaesthetized albino rat assessed as reduction of adrenaline-induced increase in systolic arterial blood pressure at 3 ug/kg, iv administered 30 mins before adrenaline challenge measured after 1 hr relative to control. Type of data set: functional. Details: scale not given: the % may be the effect or the level left. The procedure, abridged: as §1

The subject of data set [6] is Rattus norvegicus. Put plainly: Toxicity in anaesthetized albino rat assessed as change in heart rate at 15 mg/kg, ip after 5 mins relative to control. In kind it is organism-based. Set-up: dose 15 mg/kg, route intraperitoneal. The conditions noted are these: in vivo.
Data set [7] concerns Rattus norvegicus. Put plainly: Toxicity in anaesthetized albino rat assessed as change in heart rate at 30 mg/kg, ip after 5 mins relative to control. In kind it is organism-based. Set-up: dose 30 mg/kg, route intraperitoneal. The conditions noted are these: in vivo.
In data set [8] the test system is Rattus norvegicus. Put plainly: Hypotensive activity in anaesthetized albino rat assessed as change in diastolic arterial blood pressure at 60 mg/kg, ip after 5 mins relative to control. In kind it is functional. To be noted: route intraperitoneal.
The subject of data set [9] is Rattus norvegicus. Put plainly: Hypotensive activity in anaesthetized albino rat assessed as change in systolic arterial blood pressure at 5 mg/kg, ip after 5 mins relative to control. Type of data set: functional. To be noted: route intraperitoneal. The gist of the method:
(§2)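 Male adult albino rats (groups of 6) anaesthetised with urethane 1.75–2.0 g/Kg i.p. Test agent given i.p. at 5 mg/Kg, dissolved in tween 80 and diluted 1:3 with distilled water. A solvent-treated group served as control. Arterial pressure was recorded via a cannula and pressure transducer on a chart oscillograph at 5, 15, 30 and 60 min. Statistics by one-way ANOVA or unpaired t test.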

The subject of data set [10] is Rattus norvegicus. Put plainly: Hypotensive activity in anaesthetized albino rat assessed as change in diastolic arterial blood pressure at 5 mg/kg, ip after 5 mins relative to control. To be noted: route intraperitoneal. Type of data set: functional. The gist of the method: as §2
The subject of data set [11] is Rattus norvegicus. Put plainly: Toxicity in anaesthetized albino rat assessed as change in heart rate at 5 mg/kg, ip after 5 mins relative to control. In kind it is organism-based. Details: dose 5 mg/kg, route intraperitoneal. The conditions noted are these: in vivo. The gist of the method:
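Urethane-anaesthetised (1.75–2.0 g/Kg i.p.) male albino rats, 6 per group, received 5 mg/Kg i.p. in tween 80/distilled water (1:3); solvent-treated controls. Heart rate was taken from a lead II ECG at 5 min after injection (also 15, 30, 60 min). Analysed by ANOVA or unpaired t test.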

Data set [12] has as its system Rattus norvegicus. Put plainly: Hypotensive activity in anaesthetized albino rat assessed as change in diastolic arterial blood pressure at 5 mg/kg, ip after 30 mins relative to control. To be noted: route intraperitoneal.
For data set [13], the system named is Rattus norvegicus. Put plainly: Hypotensive activity in anaesthetized albino rat assessed as change in diastolic arterial blood pressure at 5 mg/kg, ip after 15 mins relative to control. The conditions noted are these: route intraperitoneal.
The test system of data set [14] is Rattus norvegicus. Put plainly: Hypotensive activity in anaesthetized albino rat assessed as reduction of adrenaline-induced increase in diastolic arterial blood pressure at 3 ug/kg, iv administered 30 mins before adrenaline challenge measured after 30 mins relative to control. In kind it is functional. Set-up: scale not given: the % may be the effect or the level left. The gist of the method: as §1

Data set [15] has as its system Rattus norvegicus. Put plainly: Hypotensive activity in anaesthetized albino rat assessed as change in diastolic arterial blood pressure at 5 mg/kg, ip. The conditions noted are these: TDE = time-dependent effect.
The subject of data set [16] is Rattus norvegicus. Put plainly: Hypotensive activity in anaesthetized albino rat assessed as change in systolic arterial blood pressure at 5 mg/kg, ip after 15 mins relative to control. To be noted: route intraperitoneal.
The test system of data set [17] is Rattus norvegicus. Put plainly: Toxicity in anaesthetized albino rat assessed as change in heart rate at 60 mg/kg, ip after 5 mins relative to control. Type of data set: organism-based. Set-up: dose 60 mg/kg, route intraperitoneal. The conditions noted are these: in vivo.

On to `CC1(C)CC(=O)C2=C(C1)N(c1ccc(Cl)cc1)CN(c1ccccc1)C2`, for which the Activity entry in data set [1] was “tde”; in data set [2] it was -7%; in [3], -6%; in data set [4] it was 0%; in [5], 0%; in [6], 0%. Moreover, the Activity is 6.25% in data set [7]; -7.7% in [8]; 0% in data set [9]; 0% in [10]; 0% in [11]; -7.7% in data set [12]. Besides, the Activity was 0% in [13]; -9% in [14]; “tde” in [15]; 0% in [16]; 12% in [17].
